In paper PMC4706799 (Cancer prevention research (Philadelphia, Pa.), 2015):
pIC50: −log10 of the molar value. Values joined by “and” are separate entries in the source; they are usually repeats but may differ in a detail not shown here. Identical values can stand only once.

Tests used:
[1] = cited from earlier work
[2] = cited from earlier work; remark: listed apart in the source
886LN = experiment: SRB growth inhibition assay, 886LN; type: cell-based; conditions: 72 h
Procedure, shortened: (§1)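 SCCHN lines were kept in DMEM/F12 (1:1) with 10% heat-inactivated FBS at 37 °C and 5% CO2; MSK-Leuk1 was kept in keratinocyte basal medium. Cells were seeded in 96-well plates, incubated overnight, then exposed for 72 h to a range of test-compound concentrations (DMSO stock diluted in RPMI, final DMSO <0.1%). Growth inhibition was read by sulforhodamine B staining, and IC50 was calculated by software.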

Tu212 = experiment: SRB growth inhibition assay, Tu212; type: cell-based
Procedure, shortened: as §1

Tu177 = experiment: SRB growth inhibition assay, Tu177; type: cell-based
Procedure, shortened: as §1

Tu686 = experiment: SRB growth inhibition assay, Tu686; type: cell-based
Procedure, shortened: as §1

SQCCY1 = experiment: SRB growth inhibition assay, SQCCY1; type: cell-based
Procedure, shortened: as §1

MSK-Leuk1 = experiment: SRB growth inhibition assay, MSK-Leuk1; type: cell-based; conditions: 72 h
Procedure, shortened: as §1

JHU022 = experiment: SRB growth inhibition assay, JHU022; type: cell-based
Procedure, shortened: as §1

PCI-13 = experiment: SRB growth inhibition assay, PCI-13; type: cell-based
Procedure, shortened: as §1

UM-22B = experiment: SRB growth inhibition assay, UM-22B; type: cell-based; conditions: 72 h
Procedure, shortened: as §1

SCCHN cell lines = experiment: Annexin V-PE staining for apoptosis; type: cell-based; conditions: for concentration sufficient to induce ~80% apoptosis: by 48 h, annexin V-PE
MSK cell line = experiment: Annexin V-PE staining for apoptosis, MSK; type: cell-based; conditions: 24 h treatment
Procedure, shortened: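 MSK-Leuk1 premalignant cells, grown in keratinocyte basal medium, were seeded in 6-cm plates to 40–50% confluency. They were treated for 24 h with test compound at doses chosen per cell line (DMSO stock diluted in RPMI, final DMSO <0.1%). Cells were trypsinized, washed in cold PBS, stained with annexin V-PE plus 7-AAD for 15 min at room temperature, and read by flow cytometry. Three independent experiments; mean ± SD; paired two-tailed t-test versus untreated control.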

[3] = Pharmacokinetic study, plasma LC/MS/MS; type: in vivo, A/J mice
Tu686 SCCHN xenografts = experiment: Nude mouse xenograft model; type: in vivo, nude mice; conditions: for effect on tumor volume: 50 mg/kg i.p., once/day, five days/week, 17 days
[4] = Body weight and organ toxicity in xenograft study; type: in vivo; conditions: 50 mg/kg i.p., 17 days
PARP = experiment: Western blot for PARP cleavage; type: cell-based; conditions: Tu212, Tu686, MSK-LEUK1, 24 h
Procedure, shortened: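 Tu212, Tu686 and MSK-Leuk1 cells were treated with test compound at indicated doses for 24 h. Whole-cell lysates (20 µg protein) were run on 8–12% SDS-PAGE and transferred to PVDF. Blots were probed with a PARP antibody recognising both full-length and cleaved forms, with β-actin or GAPDH as loading control, and detected by enhanced chemiluminescence.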

cytochrome c = experiment: Cytochrome c release in the cytoplasm; type: cell-based; conditions: Tu212 cells
Procedure, shortened: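 Tu212 cells were treated with test compound. Cytosolic and mitochondrial fractions were separated and immunoblotted for cytochrome c, with ERK as cytoplasmic control and Cox4 as mitochondrial control. Equal protein (20 µg) was run on 8–12% SDS-PAGE, transferred to PVDF and detected by enhanced chemiluminescence. Blots shown represent three independent experiments.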

Bcl-2 = experiment: Western blot, Bcl-2 expression; type: cell-based; conditions: Tu212 and Tu686, 24 h
Procedure, shortened: (§2)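 Tu212 and Tu686 cells were treated with test compound at indicated doses for 24 h. Whole-cell lysates were immunoblotted for Bcl-2 family proteins (Bcl-2, Bcl-xL, Mcl-1, Bid, Bim, PUMA, NOXA), using 20 µg protein per lane on 8–12% SDS-PAGE and PVDF transfer. β-Actin or GAPDH served as loading control; detection was by enhanced chemiluminescence.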

Bid = experiment: Western blot, Bid expression; type: cell-based; conditions: Tu212 and Tu686, 24 h
Procedure, shortened: as §2

Bim = experiment: Western blot, Bim expression; type: cell-based; conditions: Tu212 and Tu686, 24 h
Procedure, shortened: as §2

Bcl-xL = experiment: Western blot, Bcl-xL expression; type: cell-based; conditions: Tu212 and Tu686, 24 h
Procedure, shortened: as §2

Mcl-1 = experiment: Western blot, Mcl-1 expression; type: cell-based; conditions: Tu212 and Tu686, 24 h
Procedure, shortened: as §2

Bcl-2 mRNA = experiment: Real-time qPCR, Bcl-2 mRNA; type: cell-based; conditions: Tu212 and Tu686
Procedure, shortened: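 Tu212 and Tu686 cells were treated with test compound at 1 µM and 2 µM (T1) or 2 µM and 3 µM (T2), respectively. Total RNA was column-extracted, and 2 µg was reverse transcribed to cDNA. Bcl-2 mRNA was quantified by SYBR Green real-time qPCR and compared with the corresponding untreated control.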

EGFR = experiment: Western blot, pEGFR and EGFR; type: cell-based; conditions: Tu212, Tu686, MSK-LEUK1
AKT = experiment: Western blot, pAKT and AKT; type: cell-based; conditions: Tu212, Tu686, MSK-LEUK1
EGFR mRNA = experiment: Real-time qPCR, EGFR mRNA; type: cell-based; conditions: Tu212 and Tu686
AKT mRNA = experiment: Real-time qPCR, AKT mRNA; type: cell-based; conditions: Tu212 and Tu686
[5] = system: mTOR pathway (S6 and 4EBP1); experiment: Western blot, mTOR pathway readouts; type: cell-based; conditions: Tu212, Tu686, MSK-LEUK1
Procedure, shortened: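 Tu212, Tu686 and MSK-Leuk1 cells were treated with different doses of test compound. Whole-cell lysates (20 µg protein, 8–12% SDS-PAGE, PVDF) were immunoblotted for p-mTOR, p-S6, S6, p-4EBP1 and 4EBP1, with β-actin or GAPDH loading control and chemiluminescent detection. Blots shown represent three independent experiments.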

FOXO1 and 3 = experiment: Western blot, FOXO phosphorylation; type: cell-based; conditions: Tu686 cells, multiple sites
Procedure, shortened: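 Tu686 cells were exposed to test compound, and whole-cell lysates were probed by Western blot for phospho-FOXO1a and phospho-FOXO3a. Equal protein (20 µg) was separated on 8–12% SDS-PAGE and blotted to PVDF, with β-actin or GAPDH as loading control and enhanced chemiluminescence detection. Blots shown represent three independent experiments.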

[6] = system: premalignant (MSK-LEUK1) and malignant SCCHN cell lines; experiment: SRB growth inhibition assay, cell line panel; type: cell-based; conditions: 72 h, read-out: IC50 values, range over the cell lines
Procedure, shortened: as §1

[7] = cited from earlier work; remark: listed apart in the source
[8] = female, A/J, mouse, plasma, po, 200 mg/kg

COc1cc(/C=C/C(=O)C(=Cc2ccc(F)c(F)c2)C(=O)/C=C/c2ccc(O)c(OC)c2)ccc1O [CDF]
accumulation in pancreatic tissue, fold higher than curcumin [1]: 10.6 fold
systemic drug level, fold greater than curcumin [1]: 2.7 fold

O=C1/C(=C/c2ccccc2F)CNC/C1=C\c1ccccc1F [EF24]
fold better anti-cancer efficacy than natural curcumin in vitro [2]: ~ 10 fold

COc1cc(/C=C/C(=O)/C=C/c2cc(OC)c(O)c(OC)c2)cc(OC)c1O [FLLL12]
pIC50 (886LN; 886LN, SRB assay): 6.14
pIC50 (Tu212; Tu212, 72 h, SRB assay): 6.34
pIC50 (Tu177; Tu177, 72 h, SRB assay): 6.35
pIC50 (Tu686; Tu686, 72 h, SRB assay): 6.17
pIC50 (SQCCY1; SQCCY1, 72 h, SRB assay): 5.81
pIC50 (MSK-Leuk1; MSK-Leuk1 (premalignant), SRB assay): 6.46
pIC50 (JHU022; JHU022, 72 h, SRB assay): 6.11
pIC50 (PCI-13; PCI-13, 72 h, SRB assay): 6.46
pIC50 (UM-22B; UM-22B, SRB assay): 6.24
fold more potent than curcumin in inducing apoptosis (SCCHN cell lines; SCCHN cell lines): 5–10 fold
concentration sufficient to induce ~80% apoptosis (SCCHN cell lines): 1 to 3 µM
apoptosis (MSK cell line): more than 80%
AUC (0-∞) ([3]; 200 mg/kg oral): 418.5 ng·h/mL
AUC, fold greater than curcumin ([3]; 200 mg/kg oral): 3–4 fold
Cmax, fold greater than curcumin ([3]; 200 mg/kg oral): 4.3 fold and ~ 4.0 fold and 3–4 fold
terminal elimination half-life (t½) ([3]; 200 mg/kg oral): 4.8 h
Tmax ([3]; 200 mg/kg oral, DMSO/0.5% CMC, plasma): 0.5 h
Cmax ([3]; 200 mg/kg oral, plasma): 241.5 ng/mL
effect on tumor volume (Tu686 SCCHN xenografts): significantly reduced tumor volume
toxicity (H&E of major organs, body weight) [4]: without inducing any notable toxicity
cleavage of PARP (PARP): markedly induced the cleavage of PARP
release of cytochrome c in the cytoplasm (cytochrome c): caused release of cytochrome c
expression of Bcl-2 protein (Bcl-2): inhibited
expression of Bid (full length) (Bid): inhibited
expression of Bim (Bim): increased
expression of Bcl-xL (Bcl-xL): remained mostly unchanged
expression of Mcl-1 (Mcl-1): remained mostly unchanged
expression of Bcl-2 mRNA (Bcl-2 mRNA): increased rather than decreased
phosphorylation of EGFR (EGFR): inhibited the phosphorylation
total EGFR protein (EGFR): inhibited
phosphorylation of AKT (AKT): inhibited the phosphorylation
total AKT protein (AKT): inhibited
mRNA expression of EGFR (EGFR mRNA): strongly inhibited the mRNA expression
mRNA expression of AKT (AKT mRNA): strongly inhibited the mRNA expression
phosphorylation of S6 and 4EBP1 [5]: strongly inhibited phosphorylation
phosphorylation of FOXO1 and 3 (FOXO1 and 3): strongly inhibited the phosphorylation

CN1C/C(=C\c2ccccn2)C(=O)/C(=C/c2ccccn2)C1 [UBS109]
fold better anti-cancer efficacy than natural curcumin in vitro [2]: ~ 10 fold

O=C1/C(=C/c2ccccn2)CNC/C1=C\c1ccccn1 [compound 31]
fold better anti-cancer efficacy than natural curcumin in vitro [2]: ~ 10 fold

COc1cc(/C=C/C(=O)CC(=O)/C=C/c2ccc(O)c(OC)c2)ccc1O [curcumin, reference compound]
pIC50 (886LN): 4.76
pIC50 (Tu212; TU212, 72 h): 5.16
pIC50 (Tu177; 72 h): 5.28
pIC50 (Tu686; Tu 686, 72 h): 5.17
pIC50 (SQCCY1; 72 h): 4.90
pIC50 (MSK-Leuk1): 5.17
pIC50 (JHU022; 72 h): 5.34
pIC50 (PCI-13; 72 h): 5.24
pIC50 (UM-22B): 5.11
pIC50 [6]: 4.76 to 5.34
concentration sufficient to induce ~80% apoptosis (SCCHN cell lines): 10 to 15 µM
AUC(0-inf) [3, 8]: 131 ng·h/mL
Cmax [3, 8]: 55.6 ng/mL
Tmax [3, 8]: 0.25 h
half-life [3, 8]: 7.7 h
effect on tumor volume (Tu686 SCCHN xenografts): had no effect
efficacy in xenograft study (Tu686 SCCHN xenografts; 150 mg/kg, earlier study, data not shown): did not find any efficacy
phosphorylation of EGFR (EGFR): inhibited the phosphorylation
total EGFR protein (EGFR): inhibited
phosphorylation of AKT (AKT): inhibited the phosphorylation
total AKT protein (AKT): inhibited
mRNA expression of EGFR (EGFR mRNA): strongly inhibited the mRNA expression
mRNA expression of AKT (AKT mRNA): strongly inhibited the mRNA expression
oral bioavailability [7]: ~ 1%
